Screens as filed in PubChem BioAssay.
Most compounds without a hit are left out; they make up all but 3% or so of the library.
5-HT1A blocker: human 5-HT1a receptor antagonists, primary screen, cell-based, CHO, Ga15 NFAT-bla reporter | inhibition, % at 10 µM | 0.68% of 62,000 active | 5-hydroxytryptamine receptor 1A (Homo sapiens), P08908 | CHO 5-HT1a Ga15 NFAT-bla reporter, antagonist mode | AID 612, 2007;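 active = inhibition above the mean of all tested compounds plus 3 SD, cut at about 43% in these data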;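 note: receptor stimulated by 5-CT agonist at 100 nM near EC80; beta-lactamase reporter measured by ratiometric fluorescence of a cleavable substrate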
Target sequence (P08908 whole entry, looked up): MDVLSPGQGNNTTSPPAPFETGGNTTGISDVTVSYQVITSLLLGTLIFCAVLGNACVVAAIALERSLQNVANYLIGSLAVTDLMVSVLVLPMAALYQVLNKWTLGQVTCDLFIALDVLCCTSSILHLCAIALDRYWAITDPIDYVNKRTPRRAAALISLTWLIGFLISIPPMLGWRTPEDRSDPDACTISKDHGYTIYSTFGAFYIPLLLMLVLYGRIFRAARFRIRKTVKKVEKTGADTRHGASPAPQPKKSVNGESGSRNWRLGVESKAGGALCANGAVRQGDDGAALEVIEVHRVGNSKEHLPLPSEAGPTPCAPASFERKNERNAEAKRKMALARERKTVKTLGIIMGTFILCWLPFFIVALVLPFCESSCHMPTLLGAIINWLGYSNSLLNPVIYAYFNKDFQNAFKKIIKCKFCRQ
S1P1 ag pot: S1P1 agonists and agonism potentiators, primary screen, cell-based, primary and confirmation screens, CRE-bla reporter. Sphingosine 1-phosphate receptor 1 (Homo sapiens), P21453. S1P1 CRE-bla cells, forskolin, beta-lactamase FRET, potentiator mode; S1P1 agonist co-added at EC20, 2 nM; 100% = saturating reference agonist, 0% = basal. activation, % at 9.5 µM. 0.57% of 56,000 active. AID 449, 2006;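 active = activation above a cutoff set at the mean activation of all tested compounds plus 3 SD, cut at about 54% in these data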;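 note: forskolin at 4 µM as EC80 and the EC20 agonist is SEW2871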
S1P3 agonist: human S1P3 receptor agonists, primary screen, cell-based, primary and confirmation, NFAT-BLA reporter. S1P3 NFAT-BLA reporter cells, agonism, FRET ratio; relative to 1 µM S1P, basal subtracted. activation, % at 4.5 µM. AID 373, 2006. Sphingosine 1-phosphate receptor 3 (Homo sapiens), Q99500. 0.1% of 60,000 active;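 active = activation above the screen-wide mean plus 3 SD, cut at about 4.5% in these data, passing the limit was not always enough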
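material = human S1P3 NFAT-BLA reporter CHO cells | schedule = 4 h compound at 37 °C, 2 h substrate at RT | measured by = fluorescent BLA substrate, ex 405 nm, em 460/535 nm ratio | controls = 1 µM S1P reference | replication = primary once, confirmation triplicate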
HTR1E agonist: 5-HT1E receptor agonists, primary screen, cell-based, HTS; 5-hydroxytryptamine receptor 1E (Homo sapiens), P28566; CHO 5-HT1E Ga15 NFAT-bla reporter, FRET; 0% DMSO wells, 100% control agonist wells; activation, % at 6 µM; 0.69% of 65,000 active; AID 574, 2007;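 active = activation above a set limit, the screen-wide mean activation plus 3 SD, cut at about 8.5% in these data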
5HT1E antag: 5-HT1E receptor antagonists, primary screen, cell-based, HTS; CHO 5-HT1E Ga15 NFAT-bla reporter, FRET, antagonist; inhibition, % at 6 µM; 0.99% of 65,000 active;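 active = inhibition above a set limit, the mean inhibition across every tested compound plus 3 SD, cut at about 29% in these data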;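 note: signal is the 460 over 535 nm emission ratio of beta-lactamase substrate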
HTR1A agonist: human 5-HT1a receptor agonists, primary screen, cell-based, CHO, Ga15 NFAT-bla reporter | 5-hydroxytryptamine receptor 1A (Homo sapiens), P08908 | CHO 5-HT1a Ga15 NFAT-bla reporter, FRET ratio; 0% basal, 100% maximal reference agonist | activation, % at 10 µM | 0.56% of 65,000 active | AID 567, 2006;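 active = activation above the screen-wide mean activation plus 3 SD, cut at about 19% in these data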
Large screens that a line does not name were inactive.

Cc1cccc(N2CC34C=CC(O3)C(C(=O)O)C4C2=O)c1 (stereo not given)	none
COC(=O)c1cc(=O)n(C2CC2)c(=NC2CC2)s1	5HT1E antag 31 (no result: S1P1 ag pot, S1P3 agonist)
Cc1ccc2c(c1)c1c(n2CC(O)Cn2c(C)nc3ccccc32)/C(=N\O)CCC1 (stereo not given)	none
CC(C(=O)NCc1ccccn1)N1C(=O)c2ccccc2C1=O (stereo not given)	none
CCOC(=O)c1cnn2c(C(F)(F)F)cc(-c3cn(C)nc3C)nc12	none (no result: S1P1 ag pot)
Cc1cc(/C=N/n2cnnc2)c(C)n1-c1ccc(Cl)cc1Cl	5HT1E antag 40.4
CCOC(=O)N1CCC(NC(=O)C2CCC(CNS(=O)(=O)c3ccc(OC)cc3)CC2)CC1 (stereo not given)	none
COc1ccccc1N1CCN(C(=O)C2CC=CCC2C(=O)O)CC1 (stereo not given)	HTR1E agonist 49.1
CCOC(=O)c1c(N)c(C#N)cn1-c1ccccc1	none
CC1(Cc2ccc3c(c2)OCO3)NC(=O)NC1=O (stereo not given)	none
CC(C)c1cc(C(F)(F)F)n2nc(C(=O)Nc3ccc4c(c3)OCO4)cc2n1	S1P1 ag pot 102
O=C(CSc1nnc(-c2ccccc2Cl)o1)N1CCCCC1	none
CCC(C)(C)n1nnnc1C(c1cccc(C#N)c1)N1CCN(c2cccc(C)c2C)CC1 (stereo not given)	HTR1E agonist 10.5
COc1cccc(C2C=C(c3ccc(OC)cc3OC)Nc3nnnn32)c1 (stereo not given)	none
CCN(CCCNC(=O)COc1cc(=O)n(C)c2ccccc12)c1cccc(C)c1	HTR1E agonist 24
Cc1cc(/C=N/n2cnnc2)c(C)n1-c1ccc(OCc2ccc(F)cc2)cc1	S1P1 ag pot 142.1
N#CC1=C(N)Oc2cc(N)ccc2C1C1CCCCC1 (stereo not given)	none
Cc1cc(C)n(-c2ccc(C(=O)NC3=NCCS3)cc2)n1	none
O=C(c1ccc(NC2=NC3CS(=O)(=O)CC3S2)cc1)N1CCN(C(=O)c2ccco2)CC1 (stereo not given)	none
CN(c1ccccc1)c1nc(N2CCCC2)nc(-n2ccnc2)n1	5-HT1A blocker 52.9
c1ccc(-c2noc(CN3CCN(c4ccccc4)CC3)n2)cc1	none
CCC(C)(C)n1nnnc1C(c1ccccn1)N1CCOCC1 (stereo not given)	none
OC(COCc1ccccc1)CN1CCN(c2ccccc2F)CC1 (stereo not given)	none
CCn1c(N2CCN(CC(=O)c3ccc(OC)cc3)CC2)nc2ccccc21	HTR1E agonist 17.8
Cc1cccc(OCc2nc(C#N)c(NCc3ccc4c(c3)OCO4)o2)c1	5-HT1A blocker 43 (no result: S1P1 ag pot, S1P3 agonist)
O=C(O)c1ccc(OCC(O)Cn2cnc3ccccc32)cc1 (stereo not given)	HTR1E agonist 9.3
CCOc1ccc(N2C(=O)CC(N3CCN(C4CCc5ccccc5C4)CC3)C2=O)cc1 (stereo not given)	none
CCN(CC)c1ccc(NC(=O)c2ccc(NC(=O)C3CCCO3)cc2)c(C)c1 (stereo not given)	none (no result: S1P1 ag pot, S1P3 agonist)
O=C(c1noc2c1CCCCC2)N1CCOCC1	none
CCOC(=O)c1c(COc2ccccc2)oc2ccc(O)cc12	none
CCOC(=O)Nc1ccc2c(c1)N(C(=O)CCN1CCOCC1)c1ccccc1S2	none
COc1ccccc1-n1c(N)c(C(N)=O)sc1=S	none
Cc1n[nH]c(C)c1S(=O)(=O)N1CCCC(C(=O)N2CCN(c3ccc(Cl)cc3)CC2)C1 (stereo not given)	none
CCN1CCn2c3c(c4cc(Br)ccc42)CCCC31 (stereo not given)	none
CC1(C)Cc2c(c(N3CCCC3)nc3sc4c(N5CCN(CCO)CC5)ncnc4c23)CO1	5HT1E antag 40.8 (no result: S1P1 ag pot, S1P3 agonist)
CC(C)c1nnc(NC(=O)CCS(=O)(=O)c2nc(-c3cccs3)cc(C(F)(F)F)n2)s1	none
Cn1c(=O)cc(OCC(=O)NCCCN2CCN(c3ccccc3F)CC2)c2ccccc21	5-HT1A blocker 61
CCc1nn(C(C)C(=O)NCCN2CCN(c3cccc(C)c3C)CC2)c(=O)c2cc3occc3n12 (stereo not given)	HTR1E agonist 62
CCCn1nc(NS(=O)(=O)c2ccccc2)c2cc3ccccc3nc21	HTR1A agonist 24
CC(C)(C)OC(=O)NCCc1nnc(S(=O)(=O)Cc2ccc(Cl)cc2Cl)o1	5-HT1A blocker 68.7
Cc1ccccc1Cn1ccc(NC(=O)c2cc3nc(-c4ccco4)cc(C(F)(F)F)n3n2)n1	HTR1A agonist 74
COc1ccc(C2N(c3cccc(Cl)c3)C(=O)C3CCCN32)cc1 (stereo not given)	none
CCOC(=O)N1CCN(C(=O)CSc2nnc(C3COc4ccccc4O3)o2)CC1 (stereo not given)	HTR1A agonist 77.7
O=C(COC(=O)CCC1CCCC1)Nc1ccc(Cl)cn1	HTR1E agonist 59.0
CCOC(=O)c1cccc2c1-c1ccccc1/C2=N/O	S1P1 ag pot 62.0
CCC(c1nnnn1Cc1ccc2c(c1)OCO2)N1CCN(c2ccc(F)cc2)CC1 (stereo not given)	5-HT1A blocker 43.7
CCCCN(C(=O)NC(=O)Nc1ccccc1OCC)S(C)(=O)=O	none
CCOC(=O)N1CCN(c2nnnn2-c2ccccc2)CC1	none (no result: S1P1 ag pot)
COc1ccccc1N1CCN(CC(O)COc2c(OC)cccc2OC)CC1 (stereo not given)	5-HT1A blocker 95.1
C=CCn1c(O)c(C2=c3ccccc3=NC2=O)sc1=Nc1ccc(O)cc1	5-HT1A blocker 55.0
O=C(c1cccc(S(=O)(=O)NCCOc2ccccc2)c1)N1CCN(c2ncccn2)CC1	none
CCC(=O)Nc1ccc(NC(=O)c2cc3ccccc3o2)cc1	none
CC(C)n1c(=N)c(C(=O)NCCc2ccccc2)cc2c(=O)n3ccccc3nc21	S1P3 agonist 6.3, HTR1E agonist 13, HTR1A agonist 52
Cc1cc(=O)oc2cc3c(cc12)OCCO3	none
Cc1cccc(-c2nc(CS(=O)CC(=O)NC3CCCC3)c(C)o2)c1 (stereo not given)	HTR1A agonist 36.8
CC(C)OC(=O)CSc1nc(N)c(C#N)c(-c2cccs2)c1C#N	5HT1E antag 43.6
Cc1ccc(CNc2cc(-c3nn4c(C)nnc4s3)ccc2C)s1	none
Nc1c2c(nc3ccccc13)CCC2	none
COc1ccc(-c2nc(-c3cccc(C(F)(F)F)c3)no2)cc1OC	S1P1 ag pot 75
CN(C)S(=O)(=O)c1ccc(NC(=O)c2cc3ccccc3o2)cc1	HTR1A agonist 21
CCCSC1=C(C#N)C(c2ccc(OC)cc2)C2=C(CC(C)(C)CC2=O)N1 (stereo not given)	5HT1E antag 49.8 (no result: 5-HT1A blocker)
O=S1(=O)C=C(Sc2nc3ccccc3s2)c2ccccc21	5-HT1A blocker 98.5, S1P1 ag pot 114.0, 5HT1E antag 106.0
CSc1ccc(C2C(C#N)=C(N)N(c3ccccc3)C3=C2C(=O)CCC3)cc1 (stereo not given)	5-HT1A blocker 43 (no result: S1P1 ag pot, S1P3 agonist)
